This passage reports LD50, IC50 and CC50 results from ChEMBL document CHEMBL1126254, “Specific inhibition of HIV-1 protease by boronated porphyrins” (J Med Chem, 1992).

The test system of one test is COS A6. Briefly: (§1) Cytotoxicity on COS A6 cells in the absence of 10% fetal calf serum(FCS). The test is classed as functional. In short, it runs like this:
(§2)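 COS A6 cells, which are cloned progeny that constitutively release viral capsids, were cultured without fetal calf serum and exposed to compound. Viability was read by MTT stain assay, and the LD50 was derived from it.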

For test [1], the target named is Human immunodeficiency virus type 2 pol protein (Human immunodeficiency virus 2, UniProt P88142). Briefly: Inhibition of HIV-2 protease in 5%DMSO. The procedure, abridged:
(§3)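 Purified recombinant HIV PR activity was followed by cleavage of a decapeptide substrate. Incubation was 30–45 min at 37 °C, and hydrolysis products were quantified by HPLC.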

A short description of test [2]: as §1. In kind it is functional. As to conditions: read-out: LD50 (the source's name). In short, it runs like this:
as §2

The target in test [3] is T1, Human immunodeficiency virus type 1 protease (Human immunodeficiency virus 1, UniProt Q72874). Kind of test: Inhibition of HIV-1 protease in 5%DMSO. The procedure, abridged: as §3
The target of test [4] is T1, Human immunodeficiency virus type 1 protease. Briefly: Inhibition of HIV-1 protease in 10% fetal calf serum(FCS). In short, it runs like this: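 COS A6 cells, which constitutively release viral capsids, were exposed to inhibitor in Dulbecco's PBS for 15 min. An equal volume of medium with 10% FCS plus inhibitor was then added and incubation continued for 3.75 h. Capsids were isolated from the supernatant, and polyprotein processing was scored as p24 by ELISA.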

The target of test [5] is HIV-2 protease (Human immunodeficiency virus 2). Kind of test: Inhibitory concentration against HIV-2 protease in the absence of DMSO.
For test [6], the target named is T1, Human immunodeficiency virus type 1 protease. Briefly: Inhibitory concentration against HIV-1 protease in the absence of DMSO. The procedure, abridged:
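The water-soluble dipotassium salt was tested against aspartyl proteases with no DMSO present, and IC50 values were determined.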

By IC50 is commonly meant the concentration that inhibits the measured activity by half.

Chain of Human immunodeficiency virus type 2 pol protein (P88142 whole entry): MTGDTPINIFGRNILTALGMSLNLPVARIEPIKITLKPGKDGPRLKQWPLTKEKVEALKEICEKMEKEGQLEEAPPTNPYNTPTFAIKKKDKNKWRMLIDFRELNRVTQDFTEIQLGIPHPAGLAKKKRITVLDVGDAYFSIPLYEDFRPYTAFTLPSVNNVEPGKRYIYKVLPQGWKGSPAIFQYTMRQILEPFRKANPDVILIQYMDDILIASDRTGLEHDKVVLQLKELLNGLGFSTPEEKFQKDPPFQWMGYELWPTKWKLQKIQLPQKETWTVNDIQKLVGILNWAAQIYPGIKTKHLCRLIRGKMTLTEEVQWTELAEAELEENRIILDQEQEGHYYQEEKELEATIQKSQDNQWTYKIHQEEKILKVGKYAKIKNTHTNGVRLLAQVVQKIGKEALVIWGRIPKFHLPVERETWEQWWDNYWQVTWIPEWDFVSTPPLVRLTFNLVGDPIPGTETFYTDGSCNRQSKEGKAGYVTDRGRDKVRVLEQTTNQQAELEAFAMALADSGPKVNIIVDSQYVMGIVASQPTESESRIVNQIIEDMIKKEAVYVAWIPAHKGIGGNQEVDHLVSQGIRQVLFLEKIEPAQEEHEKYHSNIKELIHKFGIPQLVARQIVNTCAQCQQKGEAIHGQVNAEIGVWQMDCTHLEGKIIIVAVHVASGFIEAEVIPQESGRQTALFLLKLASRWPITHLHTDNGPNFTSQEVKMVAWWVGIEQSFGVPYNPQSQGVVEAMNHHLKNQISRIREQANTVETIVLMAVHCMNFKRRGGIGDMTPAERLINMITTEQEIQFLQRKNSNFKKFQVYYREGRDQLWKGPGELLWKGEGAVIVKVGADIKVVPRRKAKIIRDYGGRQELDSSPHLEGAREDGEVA

“3-[18-(2-Carboxy-ethyl)-8,13-bis-(1,2-diacetoxy-ethyl)-3,7,12,17-tetramethyl-22,24-dihydro-porphin-2-yl]-propionic acid;Mn complex” displayed an LD50 in the test with COS A6 of 70 µM.
Take `CC1=C(C(COC(=O)c2ccc(N(C)C)cc2)OC(=O)c2ccc(N(C)C)cc2)c2cc3nc(cc4[nH]c(cc5[nH]c(cc1n2)c(C)c5CCC(=O)O)c(CCC(=O)O)c4C)C(C(COC(=O)c1ccc(N(C)C)cc1)OC(=O)c1ccc(N(C)C)cc1)=C3C` (stereo unspecified): the IC50 turned out to be 18 µM in test [1], 7 µM in test [3] and 75 µM in test [4]. For the same compound, the CC50 in test [2] (COS A6) was over 250 µM.
On to `CC1=C(C(COC(=O)C23C[C@H]4C[C@@H](C2)C[C@@H](C3)C4)OC(=O)C23C[C@H]4C[C@@H](C2)C[C@@H](C3)C4)c2cc3nc(cc4[nH]c(cc5[nH]c(cc1n2)c(C)c5CCC(=O)O)c(CCC(=O)O)c4C)C(C(COC(=O)C12C[C@H]4C[C@@H](C1)C[C@@H](C2)C4)OC(=O)C12C[C@H]4C[C@@H](C1)C[C@@H](C2)C4)=C3C` (stereo partly specified), for which the IC50 in test [1] turned out to be 13 µM; in test [3], 5 µM. Moreover, the CC50 in test [2] (COS A6) was 250 µM.
For the compound `CC[C@H](C)[C@H](NC(=O)[C@H](C(C)C)[C@@H](O)[C@H](O)[C@H](CC1CCCCC1)NC(=O)[C@H](Cc1c[nH]cn1)NC(=O)COc1cccc2ccccc12)C(=O)NCc1ccccn1`, the IC50 in test [1] was 0.03 µM; in test [3] it was under 0.001 µM; in test [4] it was 0.75 µM. Moreover, the CC50 in test [2] (COS A6) was found to be 45 µM.
For `CC1=C(C(COC(=O)c2ccc3ccccc3c2)OC(=O)c2ccc3ccccc3c2)c2cc3nc(cc4[nH]c(cc5[nH]c(cc1n2)c(C)c5CCC(=O)O)c(CCC(=O)O)c4C)C(C(COC(=O)c1ccc2ccccc2c1)OC(=O)c1ccc2ccccc2c1)=C3C` (stereo unspecified) the same measures were 23 µM, 14 µM, over 150 µM and 250 µM.
For `CC1=C(C(O)CO)c2cc3nc(cc4[nH]c(cc5[nH]c(cc1n2)c(C)c5CCC(=O)O)c(CCC(=O)O)c4C)C(C(O)CO)=C3C` (stereo unspecified) the same measures were 480 µM, 280 µM, over 200 µM and 250 µM.
Turning to “3-[18-(2-Carboxy-ethyl)-8,13-bis-(1,2-diacetoxy-ethyl)-3,7,12,17-tetramethyl-22,24-dihydro-porphin-2-yl]-propionic acid;Cu complex [listing 1 of 2 here]”, half-maximal inhibition in test [5] (IC50) required 0.47 µM.
`C=CC1=C(C)c2cc3[nH]c(cc4nc(cc5[nH]c(cc1n2)c(C)c5CCC(=O)O)C(CCC(=O)O)=C4C)c(C)c3C=C` [PROTOPORPHYRIN]: the IC50 in test [1] was 500 µM; in test [3], 300 µM; in test [4], over 200 µM. Also, in test [2] (COS A6), the CC50 is under 50 µM.
As to “3-[18-(2-Carboxy-ethyl)-8,13-bis-(1,2-diacetoxy-ethyl)-3,7,12,17-tetramethyl-22,24-dihydro-porphin-2-yl]-propionic acid;Co complex [listing 1 of 2 here]”, the LD50 with COS A6 amounted to 150 µM.
In the case of `CC1=C(CCC(=O)O)c2cc3[nH]c(cc4[nH]c(cc5nc(cc1n2)C(C)=C5C(COC(=O)C1=CC1)OC(=O)C1=CC1)c(C)c4C(COC(=O)C1=CC1)OC(=O)C1=CC1)c(C)c3CCC(=O)O` (stereo in doubt), the IC50 in test [1] was 11 µM; in test [3], 12 µM; in test [4], over 150 µM. Also, the CC50 in test [2] turned out to be 250 µM.
`CC1=C(C(COC(=O)c2ccccc2)OC(=O)c2ccccc2)c2cc3nc(cc4[nH]c(cc5[nH]c(cc1n2)c(C)c5CCC(=O)O)c(CCC(=O)O)c4C)C(C(COC(=O)c1ccccc1)OC(=O)c1ccccc1)=C3C` (stereo unspecified): the IC50 was 30 µM in test [1], 14 µM in test [3] and over 100 µM in test [4]. In test [2] (COS A6), the CC50 was determined as 250 µM.
In the case of `CC1=C(CCC(=O)O)c2cc3[nH]c(cc4[nH]c(cc5nc(cc1n2)C(C)=C5C(COC(=O)C1=CCC1)OC(=O)C1=CCC1)c(C)c4C(COC(=O)C1=CCC1)OC(=O)C1=CCC1)c(C)c3CCC(=O)O` (stereo unspecified), the IC50 is 1.55 µM in test [1], 0.7 µM in test [3], 10 µM in test [4] and 0.9 µM in test [6]. Further, the CC50 in test [2] (COS A6) was found to be 25 µM.
In the test with COS A6, “3-[18-(2-Carboxy-ethyl)-8,13-bis-(1,2-diacetoxy-ethyl)-3,7,12,17-tetramethyl-22,24-dihydro-porphin-2-yl]-propionic acid;Cu complex [listing 2 of 2 here]” displayed an LD50 of 80 µM.
As for “3-[18-(2-Carboxy-ethyl)-8,13-bis-(1,2-diacetoxy-ethyl)-3,7,12,17-tetramethyl-22,24-dihydro-porphin-2-yl]-propionic acid;Co complex [listing 2 of 2 here]”, the IC50 in test [4] was determined as 25 µM.
